Laboratory results published in ChEMBL document CHEMBL1130397, “Structure-activity relationships of (4-acylpyrrol-2-yl)alkanoic acids as inhibitors of the cytosolic phospholipase A2: variation of the substituents in positions 1, 3, and 5” (J Med Chem, 1997).
The source made the active and inactive calls. The rule behind the calls is not given here.

Tests used:
[1] = molecular target: T1, Cytosolic phospholipase A2 (Bos taurus, UniProt A4IFJ5); assay: Inhibition of cPLA2 measuring Calcium ionophore A-23,187-induced arachidonic acid release from bovine platelets with HPLC/UV detection.; assay type: functional
T1 sequence (A4IFJ5 whole entry): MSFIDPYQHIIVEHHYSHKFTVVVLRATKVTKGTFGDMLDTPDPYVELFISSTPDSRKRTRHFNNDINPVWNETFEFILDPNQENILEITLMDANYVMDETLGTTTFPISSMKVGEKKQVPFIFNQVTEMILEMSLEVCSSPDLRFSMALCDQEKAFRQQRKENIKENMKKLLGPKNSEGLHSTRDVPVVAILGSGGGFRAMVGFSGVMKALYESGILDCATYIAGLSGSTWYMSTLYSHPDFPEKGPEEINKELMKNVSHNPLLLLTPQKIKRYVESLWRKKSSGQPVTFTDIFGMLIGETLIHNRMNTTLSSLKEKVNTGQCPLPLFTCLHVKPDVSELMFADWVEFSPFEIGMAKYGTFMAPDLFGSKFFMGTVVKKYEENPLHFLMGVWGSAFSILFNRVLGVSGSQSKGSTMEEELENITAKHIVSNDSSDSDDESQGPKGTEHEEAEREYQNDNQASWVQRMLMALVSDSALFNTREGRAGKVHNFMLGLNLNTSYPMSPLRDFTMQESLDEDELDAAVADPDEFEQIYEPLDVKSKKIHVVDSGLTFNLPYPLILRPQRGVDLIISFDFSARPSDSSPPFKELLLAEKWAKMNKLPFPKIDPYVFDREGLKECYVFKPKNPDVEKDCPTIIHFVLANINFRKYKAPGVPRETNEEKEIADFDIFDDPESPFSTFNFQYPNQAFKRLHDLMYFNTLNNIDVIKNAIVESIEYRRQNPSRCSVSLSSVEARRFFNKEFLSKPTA
How it was run: (§1)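 Bovine platelet suspension stimulated with calcium ionophore A23187; released arachidonic acid quantified by HPLC/UV. Test compounds in DMSO, or DMSO–0.05 M ethanolic NaOH, added after platelets in the latter case to protect ETYA. Assays run within 36 h of platelet isolation; platelets stored at 4 °C. Values averaged from at least two runs, error within ±20%.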

[2] = Percentage platelet cell lysis at 33 uM measured by turbidimetry.; assay type: functional, Bos taurus
How it was run: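 Turbidimetric lysis: ETYA solution, then test compound or solvent control, then bovine platelet suspension and calcium chloride at 37 °C. After dilution with phosphate-buffered saline, absorbance read at 800 nm; lysis lowers absorbance. Compounds dissolved in DMSO or DMSO–0.05 M ethanolic NaOH (1+1). Performed within 36 h of platelet isolation; platelets kept at 4 °C.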

[3] = Ability of arachidonic acid release at 10 uM; assay type: functional; how it was run: as §1
[4] = system: Cytosolic phospholipase A2 (Bos taurus); assay: Inhibition of cPLA2 measuring Calcium ionophore A-23,187-induced arachidonic acid release from bovine platelets with HPLC/UV detection. at 3.3 uM concentration.
[5] = molecular target: T1, Cytosolic phospholipase A2; assay: Inhibition of cPLA2 measuring Calcium ionophore A-23,187-induced arachidonic acid release from bovine platelets with HPLC/UV detection; assay type: functional; how it was run: as §1
[6] = system: Cytosolic phospholipase A2 (Bos taurus); assay: Inhibition of cPLA2 measuring Calcium ionophore A-23,187-induced arachidonic acid release from bovine platelets with HPLC/UV detection; 0% inhibition at 3.3 uM concentration.
[7] = system: Cytosolic phospholipase A2 (Bos taurus); assay: Inhibition of cPLA2 measuring Calcium ionophore A-23,187-induced arachidonic acid release from bovine platelets with HPLC/UV detection; Not active at 20 uM
[8] = system: Cytosolic phospholipase A2 (Bos taurus); assay: Inhibition of cPLA2 measuring Calcium ionophore A-23,187-induced arachidonic acid release from bovine platelets with HPLC/UV detection.; NA = 0% inhibition at 3.3 uM
[9] = 33 uM, in the assay text read “at 33 uM” for “at 10 uM”

SMILES | IC50 ([1]; read-out: IC50) [µM] | Lysis [2] [%] | further results
CCCCCCCCCCCCCCCCCC(=O)c1cc(CC(=O)O)n(C)c1 | 15 | 0 | 
CCCCCCCCCCCCCCCCCC(=O)c1c(C)c(CC(=O)O)n(Cc2ccc(C)cc2)c1C | 9 | 29 | 
CCCCCCCCCCCCCCCCCC(=O)c1c(CCCCCCCCCCCC)c(CC(=O)O)n(C)c1C |  | 0 | Activity [3, 9]: 1.5 fold
CCCCCCCCCCCCCCCCCC(=O)c1c(C)c(CCC(=O)O)n(CC)c1C | 11 | 0 | 
CCCCCCCCCCCCCCCCCC(=O)c1c(C)c(CCC(=O)O)n(CCCCCC(=O)O)c1C |  | 54 | inhibition [4]: 52%
CCCCCCCCCCCCCCCCNC(=O)[C@@H]1CCCN1 | 13 | 0 | 
CCCCCCCCCCCCCCCCCC(=O)c1c(C)c(CCC(=O)O)n(Cc2ccc(C#N)cc2)c1C |  | 26 | inhibition [4]: 15%
CCCCCCCCCCCCCCCCCC(=O)c1c(C)c(CC(=O)O)n(C)c1Cc1ccccc1 | 12 | 0 | 
CCCCCCCCCCCCCCCCCC(=O)c1c(C)c(CCC(=O)O)n(Cc2ccc(OC)cc2)c1C |  | 12 | inhibition [4]: 31%
CCCCCCCCCCCCCCCCCC(=O)c1c(C)c(CCC(=O)O)n(Cc2ccc(O)cc2)c1C |  | 0 | inhibition [4]: 30%
CCCCCCCCCCCCCCCCCC(=O)c1c(C)c(CCC(=O)O)n(Cc2ccc(C(=O)N(C)C)cc2)c1C |  | 42 | inhibition [4]: 34%
CCCCCCCCCCCCCCCCCC(=O)c1c(C)c(CCC(=O)O)n(Cc2ccc(C(=O)O)cc2)c1C |  | 57 | inhibition [4]: 47%
CCCCCCCCCCCCCCCCCC(=O)c1c(C)c(CCC(=O)O)n(CCC)c1C | 11 | 0 | 
CCCCCCCCCCCCCCCCCC(=O)c1c(C)c(CC(=O)O)n(CCCCCCCCCCCC)c1C |  | 0 | Activity [3, 9]: 1.5 fold
CCCCCCCCCCCC(=O)c1c(C)c(CCC(=O)O)n(CCCCCC(=O)O)c1C |  | 0 | IC50 [5]: 3.4 µM
CCCCCCCCCCCCCCCCCC(=O)c1c(C)c(CCC(=O)O)n(Cc2ccc(C(F)(F)F)cc2)c1C |  | 13 | inhibition [6]: inactive
CCCCCCCCCCCC(=O)c1c(C)c(CCC(=O)O)n(C)c1C |  | 0 | IC50 [5]: 13 µM
CCCCCCCCCCCCCCCCCC(=O)c1c(C)c(CCC(=O)O)n(Cc2ccc(C(N)=O)cc2)c1C |  | 0 | inhibition [4]: 44%
CCCCCCCCCCCC(=O)c1c(C)c(CC(=O)O)n(C)c1C |  | 0 | IC50 [5]: 11 µM
CCCCCCCCCCCCCCCCCC(=O)c1c(C)c(CC(=O)O)n(Cc2ccccc2)c1C | 7 | 32 | 
CCCCCCCCCCCC(=O)c1c(C)c(CCC(=O)O)n(CCC(=O)O)c1C |  | 0 | IC50 [5]: 8 µM
CCCCCCCCCCCCCCCCCC(=O)c1c(C)c(CCC(=O)O)n(Cc2ccc(C)cc2)c1C |  | 14 | inhibition [6]: inactive; IC50 [7]: Not Active
CCCCCCCCCCCC(=O)c1c(C)c(CCC(=O)O)n(CCCCC(=O)O)c1C |  | 0 | IC50 [5]: 3.9 µM
CCCCCCCCCCCC(=O)c1c(C)c(CC(=O)O)n(CCCCCCCCC(=O)O)c1C |  | 21 | IC50 [5]: 3.3 µM

SMILES | IC50 ([1]; read-out: IC50) [µM] | Lysis [2] [%] | further results
CCCCCCCCCCCCCCCCCC(=O)c1c(C)c(CC(=O)O)n(C)c1C | 10 | 0 | 
CCCCCCCCCCCC(=O)c1c(C)c(CC(=O)O)n(CCCCCCC(=O)O)c1C |  | 0 | IC50 [5]: 5.6 µM
CCCCCCCCCCCCCCCCCC(=O)c1c(C)c(CCC(=O)O)n(CCCCCC(=O)N(C)C)c1C |  | 67 | inhibition [4]: 38%
CCCCCCCCCCCCCCCCCC(=O)c1cc(CCC(=O)O)n(C)c1 | 14 | 0 | 
CCCCCCCCCCCCCCCCCC(=O)c1c(C)c(CCC(=O)O)n(CCCCCCN(C)C)c1C |  | 0 | inhibition [4]: 33%
CCCCCCCCCCCCCCCCCC(=O)c1c(C)c(CCC(=O)O)n(Cc2ccccc2)c1C | 12 | 19 | inhibition [4]: 20%
CCCCCCCCCCCCCCCCCC(=O)c1c(C)c(CCC(=O)O)n(CCCCCCO)c1C |  | 0 | inhibition [4]: 20%
CCCCCCCCCCCCCCCCCC(=O)c1c(C)c(CCC(=O)O)n(CCCCCC)c1C |  | 10 | inhibition [8]: inactive; IC50 [7]: Not Active
CCCCCCCCCCCCCCCCCC(=O)c1c(C)c(CC(=O)O)n(CCC)c1C | 8 | 34 | 
CCCCCCCCCCCCCCCCCC(=O)c1c(C)c(CCC(=O)O)n(CCCCC)c1C | 10 | 13 | inhibition [4]: 23%
CCCCCCCCCCCCCCCCCC(=O)c1c(C)c(CCC(=O)O)n(Cc2ccc(Cl)cc2)c1C |  | 13 | inhibition [6]: inactive
CCCCCCCCCCCC(=O)c1c(C)c(CC(=O)O)n(CCCCCC(=O)O)c1C |  | 0 | IC50 [5]: 11 µM
CCCCCCCCCCCCCCCCCC(=O)c1c(C)c(CC(=O)O)n(CC)c1C | 9 | 10 | 
CCCCCCCCCCCCCCCCCC(=O)c1c(Cc2ccccc2)c(CC(=O)O)n(C)c1C | 10 | 22 | 
CCCCCCCCCCCCCCCCCC(=O)c1c(C)c(CC(=O)O)n(C)c1CCCCCCCCCCCC |  | 0 | Activity [3, 9]: 1.5 fold
CCCCCCCCCCCC(=O)c1c(C)c(CCC(=O)O)n(CCCCCCCC(=O)O)c1C |  | 0 | IC50 [5]: 3.6 µM
CCCCCCCCCCCCCCCCCC(=O)c1c(C)c(CCC(=O)O)n(C)c1C | 13 | 0 | 
CCCCCCCCCCCCCCCCCC(=O)c1c(C)c(CC(=O)O)n(CCCCCCC)c1C |  | 19 | IC50 [1]: Not Active
CCCCCCCCCCCCCCCCCC(=O)c1c(C)c(CCC(=O)O)n(CCCCCC#N)c1C |  | 39 | inhibition [4]: 40%
CCCCCCCCCCCCCCCCCC(=O)c1c(C)c(CC(=O)O)n(CCCCCC)c1C | > 10 | 37 | 
CCCCCCCCCCCC(=O)c1c(C)c(CCC(=O)O)n(CCCCCCC(=O)O)c1C |  | 0 | IC50 [5]: 3.8 µM
CCCCCCCCCCCCCCCCCC(=O)c1c(Cc2ccccc2)c(CC(=O)O)n(Cc2ccccc2)c1C |  | 24 | Activity ([3]; 10 uM): 1.3 fold
CCCCCCCCCCCC(=O)c1c(C)c(CC(=O)O)n(CCCCCCCC(=O)O)c1C |  | 0 | IC50 [5]: 3.7 µM
CCCCC/C=C\C/C=C\C/C=C\C/C=C\CCCC(=O)C(F)(F)F [ARACHIDONYL TRIFLUOROMETHYLKETONE] |  | 31 | 
